Test results as given in ChEMBL document CHEMBL1123382, “Potential tumor- or organ-imaging agents. 27. Polyiodinated 1,3-disubstituted and 1,2,3-trisubstituted triacylglycerols” (J Med Chem, 1986).
Values joined by “and” are separate entries in the source; they are usually repeats but may differ in a detail not shown here. Identical values can stand only once.

Key:
Rattus norvegicus [1] = test: Compound (125I labeled) was evaluated for the total radioactivity in high-density lipoprotein 5 min after intravenous administration.; type: functional
Summary of the method: (§1)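 Rat plasma taken 5 or 30 min after iv dosing of 125I-labeled compound (saline/Tween-20) and run on polyacrylamide gel electrophoresis. Gels sectioned and each section gamma-counted. Radioactivity in each band (stacking gel, lipoproteins, albumin, below-albumin) is given as % of total radioactivity applied to the gel.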

Rattus norvegicus [2] = test: Biodistribution in Rat blood after 5 minutes of iv administration; per g of tissue; type: ADME, organism-based; details: in vivo
Summary of the method: (§2)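 125I-labeled compound solubilized in normal saline with Tween-20 and given iv to rats, about 5-30 μCi (9-83 μg) per animal. Three to five rats per time point. Rats killed by exsanguination under ether anesthesia at 5 min, 30 min or 24 h. Organs minced, blotted free of blood and counted for radioiodine. Lines with "per g" are % administered dose per gram ± SEM.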

Rattus norvegicus [3] = test: Biodistribution in Rat blood after 24 hours of iv administration; per g of tissue; type: ADME, organism-based; details: in vivo; summary of the method: as §2
Rattus norvegicus [4] = test: Biodistribution in Rat liver after 5 minutes of iv administration; per g of tissue; type: ADME, organism-based; details: in vivo; summary of the method: as §2
Rattus norvegicus [5] = test: Compound (125I labeled) was evaluated for the total radioactivity in albumin 5 min after intravenous administration.; type: functional; set-up: concentration or dose not given beside the values; summary of the method: as §1
Rattus norvegicus [6] = test: Compound was evaluated for the lipid soluble radioactivity extracted from rat liver at 0.5 hr after intravenous administration.; type: functional
Summary of the method: (§3)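 Liver and plasma taken 0.5 or 24 h after iv dosing of 125I-labeled compound in rats (n = 3-5). Extracted by a modified Folch procedure; value is % lipid (CHCl3/MeOH)-extractable radioactivity ± SEM. Extracts run on TLC in hexane/ethyl acetate 5:2 against unlabeled standard, then 1-cm strips counted to give % parent compound.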

Rattus norvegicus [7] = test: Compound (125I labeled) was evaluated for the total radioactivity in high-density lipoprotein, at 30 min after intravenous administration.; type: functional; summary of the method: as §1
Rattus norvegicus [8] = test: Liver radioactivity after iv administration of compound (24 h) in rats; type: functional, organism-based
Summary of the method: (§4)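 Rats (3-5 per time point) dosed iv with about 5-30 μCi (9-83 μg) of 125I-labeled compound in saline containing Tween-20. Killed by exsanguination under ether at 5 min, 30 min or 24 h. Liver removed, minced, blotted and counted. Values are % administered dose per organ, based on each animal's actual liver weight, ± SEM.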

Rattus norvegicus [9] = test: Biodistribution in Rat heart after 30 minutes of iv administration; per g of tissue; type: ADME, organism-based; details: in vivo, 0.5 h; summary of the method: as §2
Rattus norvegicus [10] = test: Liver radioactivity after iv administration of compound (30 min) in rats; type: functional, organism-based; summary of the method: as §4
Rattus norvegicus [11] = test: Compound was evaluated for the lipid soluble radioactivity extracted from rat plasma at 0.5 hr after intravenous administration.; type: functional; summary of the method: as §3
Rattus norvegicus [12] = test: (§5) Biodistribution in Rat liver after 30 minutes of iv administration; per g of tissue; type: ADME, organism-based; details: in vivo, 0.5 h; summary of the method: as §2
Rattus norvegicus [13] = test: Liver radioactivity after iv administration of compound (5 min) in rats; type: functional, organism-based; summary of the method: as §4
Rattus norvegicus [14] = test: as §5; type: ADME, organism-based; details: in vivo, 0.5 h; summary of the method: as §2; remark: listed apart in the source
Rattus norvegicus [15] = test: Biodistribution in Rat blood after 30 minutes of iv administration; per g of tissue; type: ADME, organism-based; details: in vivo, 0.5 h; summary of the method: as §2
Rattus norvegicus [16] = test: Evaluated for the total radioactivity in below albumin at 30 min after intravenous administration.; type: functional; summary of the method: as §1
Rattus norvegicus [17] = test: Biodistribution in Rat lung after 30 minutes of iv administration; per g of tissue; type: ADME, organism-based; details: in vivo, 0.5 h; summary of the method: as §2
Rattus norvegicus [18] = test: Biodistribution in Rat lung after 24 hours of iv administration; per g of tissue; type: ADME, organism-based; details: in vivo; summary of the method: as §2
Rattus norvegicus [19] = test: Biodistribution in Rat heart after 5 minutes of iv administration; per g of tissue; type: ADME, organism-based; details: in vivo; summary of the method: as §2
Rattus norvegicus [20] = test: Biodistribution in Rat liver after 24 hours of iv administration; per g of tissue; type: ADME, organism-based; details: in vivo; summary of the method: as §2
Rattus norvegicus [21] = test: Compound (125I labeled) was evaluated for the total radioactivity in stacking gel 5 min after intravenous administration.; type: functional; summary of the method: as §1
Rattus norvegicus [22] = test: Compound (125I labeled) was evaluated for the total radioactivity in albumin at 30 min after intravenous administration.; type: functional; set-up: concentration or dose not given beside the values; summary of the method: as §1
Rattus norvegicus [23] = test: Biodistribution in Rat lung after 5 minutes of iv administration; per g of tissue; type: ADME, organism-based; details: in vivo; summary of the method: as §2
Rattus norvegicus [24] = test: Biodistribution in Rat heart after 24 hours of iv administration; per g of tissue; type: ADME, organism-based; details: in vivo; summary of the method: as §2
Rattus norvegicus [25] = test: Compound was evaluated for the lipid soluble radioactivity extracted from rat plasma at 24 hr after intravenous administration.; type: functional; summary of the method: as §3
Rattus norvegicus [26] = test: Compound was evaluated for the lipid soluble radioactivity extracted from rat liver at 24 hr after intravenous administration.; type: functional; summary of the method: as §3
Rattus norvegicus [27] = test: Compound (125I labeled) was evaluated for the total radioactivity in low-density lipoprotein, at 30 min after intravenous administration.; type: functional; summary of the method: as §1
Rattus norvegicus [28] = test: Compound (125I labeled)was evaluated for the total radioactivity in low-density lipoprotein 5 min after intravenous administration.; type: functional; summary of the method: as §1
Rattus norvegicus [29] = test: Compound (125I labeled) was evaluated for the total radioactivity in stacking gel at 30 min after intravenous administration.; type: functional; summary of the method: as §1
Rattus norvegicus [30] = test: Biodistribution in Rat lung after 30 minutes of iv administration; type: ADME, organism-based; details: in vivo, 0.5 h; summary of the method: as §2
Rattus norvegicus [31] = test: Biodistribution in Rat heart after 30 minutes of iv administration; type: ADME, organism-based; details: in vivo, 0.5 h; summary of the method: as §2
Rattus norvegicus [32] = test: (§6) Biodistribution in Rat liver after 30 minutes of iv administration; type: ADME, organism-based; details: in vivo, 0.5 h; summary of the method: as §2
Rattus norvegicus [33] = test: Biodistribution in Rat lung after 5 minutes of iv administration; type: ADME, organism-based; details: in vivo; summary of the method: as §2
Rattus norvegicus [34] = test: Biodistribution in Rat lung after 24 hours of iv administration; type: ADME, organism-based; details: in vivo; summary of the method: as §2
Rattus norvegicus [35] = test: Biodistribution in Rat blood after 24 hours of iv administration; type: ADME, organism-based; details: in vivo; summary of the method: as §2
Rattus norvegicus [36] = test: Biodistribution in Rat blood after 5 minutes of iv administration; type: ADME, organism-based; details: in vivo; summary of the method: as §2
Rattus norvegicus [37] = test: as §6; type: ADME, organism-based; details: in vivo, 0.5 h; summary of the method: as §2; remark: listed apart in the source
Rattus norvegicus [38] = test: Biodistribution in Rat heart after 5 minutes of iv administration; type: ADME, organism-based; details: in vivo; summary of the method: as §2
Rattus norvegicus [39] = test: Biodistribution in Rat blood after 30 minutes of iv administration; type: ADME, organism-based; details: in vivo, 0.5 h; summary of the method: as §2
Rattus norvegicus [40] = test: Biodistribution in Rat heart after 24 hours of iv administration; type: ADME, organism-based; details: in vivo; summary of the method: as §2
Rattus norvegicus [41] = test: Compound (125I labeled) was evaluated for the total radioactivity in low-density lipoprotein 5 min after intravenous administration.; type: functional; set-up: concentration or dose not given beside the values; summary of the method: as §1
Rattus norvegicus [42] = test: Biodistribution in Rat liver after 5 minutes of iv administration; type: ADME, organism-based; details: in vivo; summary of the method: as §2
Rattus norvegicus [43] = test: Compound (125I labeled)was evaluated for the total radioactivity in stacking gel 5 min after intravenous administration.; type: functional; summary of the method: as §1
Rattus norvegicus [44] = test: Biodistribution in Rat liver after 24 hours of iv administration; type: ADME, organism-based; details: in vivo; summary of the method: as §2

Biodistribution (Rattus norvegicus [2]) [%]	Biodistribution (Rattus norvegicus [3]) [%]	SMILES	Total radioactivity (Rattus norvegicus [1]) [%]	Total radioactivity (Rattus norvegicus [5]) [%]	Extracted (Rattus norvegicus [6]) [%]	Parent compound (Rattus norvegicus [6]) [%]	Total radioactivity (Rattus norvegicus [7]) [%]	Radioactivity (Rattus norvegicus [8])	Radioactivity (Rattus norvegicus [10])	Extracted (Rattus norvegicus [11]) [%]	Parent compound (Rattus norvegicus [11]) [%]	Radioactivity (Rattus norvegicus [13])	Total radioactivity (Rattus norvegicus [16])	Total radioactivity (Rattus norvegicus [22]) [%]	Extracted (Rattus norvegicus [25]) [%]	Parent compound (Rattus norvegicus [25]) [%]	Extracted (Rattus norvegicus [26]) [%]	Parent compound (Rattus norvegicus [26]) [%]	Total radioactivity (Rattus norvegicus [27]) [%]	Total radioactivity (Rattus norvegicus [29]) [%]	further results
4.75	0.12	CCCCCCCCCCCCCCCC(=O)OC(COC(=O)Cc1c(I)cc(I)c(N)c1I)COC(=O)Cc1c(I)cc(I)c(N)c1I	34.7	4.5	90.5	89.5	42	10.3	57.2	82.7	82.8	38.8	3.2% and 2.4%	3.9	67	60.8	80.1	68.8	35.1	16.6	Biodistribution (Rattus norvegicus [4]): 0.54% and 5.53%; Biodistribution (Rattus norvegicus [9]): 0.32%; Biodistribution (Rattus norvegicus [12]): 7.62%; Biodistribution (Rattus norvegicus [14]): 7.62%; Biodistribution (Rattus norvegicus [15]): 2.62%; Biodistribution (Rattus norvegicus [17]): 0.73%; Biodistribution (Rattus norvegicus [18]): 0.13%; Biodistribution (Rattus norvegicus [19]): 0.64%; Biodistribution (Rattus norvegicus [20]): 0.11% and 1.39%; Total radioactivity (Rattus norvegicus [21]): 18.7%; Biodistribution (Rattus norvegicus [23]): 1.13%; Biodistribution (Rattus norvegicus [24]): 0.05%; Total radioactivity (Rattus norvegicus [28]): 39%
–	–	CCC(Cc1c(I)cc(I)c(N)c1I)C(=O)OCC(COC(=O)C(CC)Cc1c(I)cc(I)c(N)c1I)OC(=O)C(CC)Cc1c(I)cc(I)c(N)c1I (centres undefined)	48.2	2.9	89	92.9	55.8	66.8	26	90.5	89.1	22.4	0.3% and 1.9%	5.3	83.4	75.1	91.7	92.3	27	9.9	Biodistribution (Rattus norvegicus [30]): 0.67%; Biodistribution (Rattus norvegicus [31]): 0.39%; Biodistribution (Rattus norvegicus [32]): 2.79%; Biodistribution (Rattus norvegicus [33]): 1.49%; Biodistribution (Rattus norvegicus [34]): 0.58%; Biodistribution (Rattus norvegicus [35]): 0.14%; Biodistribution (Rattus norvegicus [36]): 6.95%; Biodistribution (Rattus norvegicus [37]): 2.79%; Biodistribution (Rattus norvegicus [38]): 0.97%; Biodistribution (Rattus norvegicus [39]): 3.31%; Biodistribution (Rattus norvegicus [40]): 0.1%; Total radioactivity (Rattus norvegicus [41]): 33.4%; Biodistribution (Rattus norvegicus [42]): 0.87% and 3.57%; Total radioactivity (Rattus norvegicus [43]): 15.2%; Biodistribution (Rattus norvegicus [44]): 0.18% and 9.19%
3.48	0.31	CCCCCCCCCCCCCCCC(=O)OC(COC(=O)CCc1c(I)cc(I)c(N)c1I)COC(=O)CCc1c(I)cc(I)c(N)c1I	52.8	5	86.2	94.2	36.3	14.7	38.4	62.9	90.6	43.1	0.2% and 1.2%	2.8	63.7	80	83.1	88	40.6	19	Biodistribution (Rattus norvegicus [4]): 0.5% and 6.19%; Biodistribution (Rattus norvegicus [9]): 0.56%; Biodistribution (Rattus norvegicus [12]): 5.82%; Biodistribution (Rattus norvegicus [14]): 5.82%; Biodistribution (Rattus norvegicus [15]): 4.25%; Biodistribution (Rattus norvegicus [17]): 0.94%; Biodistribution (Rattus norvegicus [18]): 0.21%; Biodistribution (Rattus norvegicus [19]): 0.43%; Biodistribution (Rattus norvegicus [20]): 0.29% and 2.19%; Total radioactivity (Rattus norvegicus [21]): 14.2%; Biodistribution (Rattus norvegicus [23]): 0.75%; Total radioactivity (Rattus norvegicus [41]): 27.8%; Biodistribution (Rattus norvegicus [24]): 0.42%
